Only some compounds are listed: those with a hit (about 3.8% of all), similar ones and a draw of the others.
MC4R antag cAMP: blocks human MC4R cAMP signaling. P32245. MC4R-expressing cells, MTII-stimulated cAMP, LANCE TR-FRET. inhibition, % at 6.5 µM. hit rate 0.48% among 360,000. AID 540295;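 active = inhibition above its plate's cutoff, the mean of tested wells on that plate plus 3 SD, cut at about 29% in these data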;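 note: 0% = Melanotan II alone and 100% = Melanotan II plus saturating MCL0020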
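Material – human MC4R-expressing U2OS cells · Repeats – no replicates · Detection – TR-FRET with Eu-cAMP and labeled anti-cAMP, 671 nm · Times – compound 30 min, challenge 1 h, detection 1 h · Compound – single nominal compound dose of 6.5 µM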
Beta apoptosis: blocks beta cell apoptosis. protection from apoptosis, % (test concentration not listed). AID 435005. hit rate 0.8% among 300,000. INS-1E cytokine-induced death, ATP luminescence, 48 h; percent of positive-control rescue, neutral wells zero;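 active = Every replicate reaches about 75%, or at least half do and their mean reaches it too, limit read from the data; inconclusive = At least half of replicates reach the limit but their mean does not; inactive = Under half of replicates reach the limit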;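 note: 0% = cytokine-treated negative control wells and 100% = positive control rescue; higher means more ATP so stronger rescue from cytokine killing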
ANO1 block: blocks the mouse calcium-activated chloride channel TMEM16A; AID 588511; normalized B-score (activity score, 25-100; higher = stronger inhibition) at 10 µM; hit rate 1.2% among 310,000; HEK293 TMEM16A/YFP iodide influx fluorescence, ionomycin;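 active = ratio plate-corrected score three or more library SD toward inhibition, starting fluorescence score within five deviations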;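 note: score derived from kinetic fluorescence span divided by baseline fluorescence per well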
MC4R barr agon: agonists of human melanocortin 4 receptor (MC4R) beta-arrestin. AID 540308. P32245. activation, % at 8.9 µM. hit rate 0.98% among 360,000. U2OS MC4R beta-arrestin complementation, luminescence; percent of melanotan II response, DMSO zero;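 active = activation above a per-plate cutoff, the mean activation of sample wells on that plate plus 3 SD, cut at about 8% in these data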
CSC inhib: cancer stem cell inhibition. AID 2717. inhibition, % at 7.5 µM. cancer stem cell-like cells viability, luminescence. hit rate 1.1% among 300,000; in the data active = inhibition above about 75%; inconclusive = no clear call, values can overlap the other calls; tested in HMLE shEcad cells
TMEM16A act: mouse TMEM16A channel activation, primary screen; hit rate 0.3% among 340,000; AID 623877; B-score at 10 µM; HEK293 TMEM16A/YFP-H148Q/I152L, iodide quench fluorescence; active compounds read low; Q8BHY3;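 active = fluorescence-ratio B-score plate-corrected deviation score at least 3 library SD below zero, with starting fluorescence score within 5 deviations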;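 note: channel opened by trigger with iodide after compound preincubation; score built on the fluorescence ratio of max minus min over baseline; more negative score means more quench and so TMEM16A activation or potentiation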
* = called active by the depositor; i = inactive; ? = inconclusive; / = no result shown.

SMILES	MC4R antag cAMP	Beta apoptosis	ANO1 block	MC4R barr agon	CSC inhib	TMEM16A act
COc1ccc(C(=O)/C=C2\Sc3ccccc3N2C)cc1	-7.5	9.7	i	4.3	2.0	i
Cc1c(N=Cc2ccco2)c(=O)n(-c2ccccc2)n1C	11.2	-1.1	i	-0.4	-13.2	i
COc1ccc(C(O)(CCN2CCOCC2)c2ccccc2)cc1 (stereo unspecified)	12.1	-2.1	i	-0.2	-1.9	i
CCCCn1c(N)c(N(CC(C)C)C(=O)CCN2C(=O)C3CC=CCC3C2=O)c(=O)[nH]c1=O (stereo unspecified)	13.4	/	/	0.3	/	/
COc1ccc2c(c1)[nH]c1c(N3CCSCC3)ncnc12	5.8	3.2	i	0.0	-4.5	i
O=C(CN1CCCCCC1)Nc1ccccc1Oc1ccccc1	-2.1	2.4	i	1.9	79.6*	i
CCOc1cc(/C=N/Nc2cc(C)nc(-n3nc(C)cc3C)n2)ccc1O	-12.7	98.5*	i	-0.8	25.1	i
NC(=O)c1ccc(N2CCN(S(=O)(=O)c3cccs3)CC2)c([N+](=O)[O-])c1	2.9	82.2*	/	-1.2	-2.9	i
O=c1[nH]c(SCc2ccccc2Cl)nc2c1cnn2-c1ccccc1	-9.0	11.3	i	9.3*	-1.1	i
CS(=O)(=O)Nc1ccccc1C(=O)Nc1cccc(Cl)c1	3.3	31.1	25*	-1.8	75.6*	i
CN(C)S(=O)(=O)c1cccc(NC(=O)CSc2cccc3cccnc23)c1	6.9	/	i	-2.3	84.1*	i
CCN(CC(=O)Nc1c(F)cccc1F)C(=O)CN1C(=O)NC2(CCCC2)C1=O	-1.0	0.4	i	-3.4	-14.4	i
Clc1ccc(-c2nn3cnnc3s2)c(Cl)c1	2.8	/	25*	-2.3	6.6	i
c1ccc(CN2CCN(c3nc4ccccc4c4ccccc34)CC2)cc1	2.3	-4.5	i	0.0	12.4	i
Cc1ccc(-c2nnc(CSc3nnc(C)s3)o2)cc1	8.8	/	i	0.6	0.6	i
Cc1ccc(NC(=O)c2cc(-c3ccccc3)nn2-c2ccccc2)c(Br)c1	17.0	-12.3	i	1.1	61.2	i
C=CCn1c(SCC(=O)c2ccccc2)nnc1-c1cc2ccccc2o1	0.0	-2.6	i	1.5	-6.1	i
CC(=O)Oc1ccc(N(C(C)=O)S(=O)(=O)c2cccs2)c2ccccc12	-1.4	92.7*	i	-2.6	-3.1	i
COc1ccc(CN2CCN(CC(O)Cn3c4ccccc4c4ccccc43)CC2)cc1 (stereo unspecified)	11.6	14.9	i	9.5*	42.9	i
O=c1cc(-c2ccc(O)cc2)oc2ccc3ccccc3c12	-2.8	45.2	/	-0.7	89.9*	i
COc1ccc([C@H]2CC(=O)C=C(c3cc(OC)ccc3OC)C2)cc1	-11.8	5.2	/	-0.3	53.0	i
O=C(NCC1CCCCC1)c1cc2ccccc2cc1O	2.3	-6.7	i	3.2	83.3*	i
COC(=O)c1c(NC(NC(=O)c2ccccc2)(C(F)(F)F)C(F)(F)F)sc2c1CCN(C)C2	8.5	-4.3	i	-2.1	-18.4	i
O=C(Nc1ccc(N2CCOCC2)cc1)c1ccncc1	-0.7	-0.6	i	0.1	-2.3	i
COC(=O)c1c(NC(=O)c2ccco2)sc2c1CCC2	-2.5	4.4	i	-0.8	76.5*	i
SMILES	MC4R antag cAMP	Beta apoptosis	ANO1 block	MC4R barr agon	CSC inhib	TMEM16A act
COc1ccccc1-c1cc(C(F)(F)F)nc(S(=O)(=O)CCCC(=O)NC(C)C)n1	9.7	10.6	i	-1.8	28.7	i
CCN(Cc1nc2ccccc2c(=O)[nH]1)C(=O)c1cccc(S(=O)(=O)N2CCc3ccccc32)c1	-2.9	-6.6	/	-1.3	-9.2	i
COc1ccc(C(=O)c2c(C(F)(F)F)oc3c2C(=O)c2ccccc2C3=O)cc1	-10.8	115.4*	i	-0.6	105.8*	i
O=C(Nc1ccc2c(c1)OCO2)C1CC(c2ccc(Cl)cc2)=NO1 (stereo unspecified)	6.1	-3.7	100*	1.7	/	i
O=C(C[C@H]1C/C=C\C[C@H](NC(=O)OCC2c3ccccc3-c3ccccc32)C(=O)O[C@H](c2ccccc2)CNC1=O)N[C@H](CO)Cc1ccccc1	0.3	34.7	/	26.0*	/	i
COc1ccc(CN2CCN(Cc3ccc(Br)cc3)CC2)c(OC)c1OC	10.1	-2.2	25*	0.9	31.1	i
COc1cccc(/C=N/Nc2nccnc2Cl)c1O	-4.8	/	/	-2.2	/	i
Cc1nn(C(C)C(=O)NCc2ccco2)c(C)c1[N+](=O)[O-] (stereo unspecified)	-1.1	-2.6	i	-0.5	-3.2	i
C/C(=N\Nc1cc(C(F)(F)F)ccc1Cl)c1ccccc1O	0.3	13.6	i	2.9	77.2*	i
COc1ccc(Cl)cc1N1C(=NC(=O)C2CCCO2)SC2CS(=O)(=O)CC21 (stereo unspecified)	11.1	-1.1	i	-0.1	1.5	i
CC(C)COC(=O)c1cccc2c1-c1ccccc1/C2=N\O	1.9	-2.3	i	-2.8	120.1*	i
CN(C)CCNc1nc2sc3c(c2c(=O)n1-c1ccc(F)cc1)CCCCC3	-3.4	2.6	i	0.9	5.2	i
C=CCSC(=C(C#N)C#N)c1cc2c([nH]1)CCCC2	6.7	13.6	100*	3.2	100.5*	i
COc1ccc(C2CC(=O)Oc3cc(C)c(Cl)c(C)c32)cc1 (stereo unspecified)	-6.6	/	/	0.5	/	i
O=C(Nc1cccc(-c2cscn2)c1)C1CCN(Cc2ccccn2)CC1	13.4	/	/	-1.6	/	i
Cc1ccc(CN2CCC(CNC(=O)c3ccc(NC(=O)C4=CSCCO4)cc3)CC2)cc1	5.3	-17.2	i	-0.2	-21.2	-27.4*
CCC(C(=O)OCC(=O)Nc1cc(Cl)ccc1Cl)c1ccccc1 (stereo unspecified)	2.8	-3.0	25*	-0.8	-17.4	i
O=C(CCN1CCc2ccccc2C(c2ccccc2)C1)c1ccc2c(c1)OCCO2 (stereo unspecified)	24.1	-38.4	i	-3.9	26.2	i
COc1cc(NC(=O)c2ccco2)c(C(=O)OCC(=O)c2c[nH]c3ccccc23)cc1OC	-11.9	42.6	i	-1.2	82.8*	i
CCOC(=O)C1=C(C)N=C2SCCC(=O)N2C1c1ccc(C(=O)OC)cc1 (stereo unspecified)	9.4	-7.9	i	-1.2	10.3	i
OCCCn1c(CCNc2nc(-c3ccc(Cl)cc3)cs2)nc2cc(C(F)(F)F)ccc21	11.9	0.8	i	1.8	78.4*	i
CC(C)(C)c1ccc(/C=N/NC(=O)c2ccccn2)cc1	-0.2	5.6	i	-2.1	-2.6	i
COc1cccc(COc2cc3ccccc3nc2C)c1	6.4	98.4*	25*	3.4	14.6	i

Screens: PubChem BioAssay, several laboratories
